Results: ChEMBL document CHEMBL3046812, “Synthesis, fungicidal activity, and 3D-QSAR of pyridazinone-substituted 1,3,4-oxadiazoles and 1,3,4-thiadiazoles” (2002)

Tested on: Puccinia recondita
Test: Antifungal activity against Puccinia recondita infected wheat leaves after 10 days relative to triadimefon
Type: functional
Procedure, shortened: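 Wheat leaves inoculated with Puccinia recondita uredospores mixed 1:10 with talcum powder, held 24 h in a moist chamber, then sprayed once dry with 0.001 M compound solutions in water/DMF (5:1, with Sorpal-144). Plants kept in greenhouse; percent disease control versus untreated pots scored 10 days after treatment. Three replicates; triadimefon reference tested at 100 ppm under identical conditions.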

| Compound | inhibition (INH) [%] |
| --- | --- |
| Cc1ccc(-n2nc(-c3nnc(Nc4cccc(C(F)(F)F)c4)o3)c(=O)cc2C)c(C)c1 | 0.7 |
| Cc1cc(=O)c(-c2nnc(Nc3cccc(C(F)(F)F)c3)s2)nn1-c1cc(Cl)c(Cl)cc1Cl | 0.7 |
| Cc1cc(=O)c(-c2nnc(Nc3cccc(C(F)(F)F)c3)o2)nn1-c1ccc(Cl)cc1 | 0.9 |
| Cc1ccc(-n2nc(-c3nnc(Nc4ccccc4F)o3)c(=O)cc2C)c(C)c1 | 0.8 |
| Cc1cc(=O)c(-c2nnc(Nc3ccccc3F)s2)nn1-c1c(Cl)cccc1Cl | 0.3 |
| Cc1cc(=O)c(-c2nnc(Nc3ccccc3)o2)nn1-c1ccccc1Cl | 0.1 |
| Cc1cc(=O)c(-c2nnc(Nc3ccccc3)s2)nn1-c1ccccc1Cl | 0.1 |
| Cc1cc(=O)c(-c2nnc(Nc3ccccc3F)s2)nn1-c1ccccc1 | 0.5 |
| Cc1cc(=O)c(-c2nnc(Nc3ccccc3F)s2)nn1-c1ccc(Cl)cc1 | 0.5 |
| Cc1cc(=O)c(-c2nnc(Nc3ccccc3F)o2)nn1-c1cc(Cl)c(Cl)cc1Cl | 0.9 |
| Cc1cc(=O)c(-c2nnc(Nc3cccc(C(F)(F)F)c3)s2)nn1-c1c(Cl)cccc1Cl | 0.5 |
| Cc1cc(=O)c(-c2nnc(Nc3cccc(C(F)(F)F)c3)s2)nn1-c1ccc(Cl)cc1Cl | 0.9 |
| Cc1ccc(-n2nc(-c3nnc(Nc4cccc(C(F)(F)F)c4)s3)c(=O)cc2C)c(C)c1 | 0.9 |
| Cc1cc(=O)c(-c2nnc(Nc3ccccc3F)o2)nn1-c1ccccc1 | 0.9 |
| COc1ccc(Nc2nnc(-c3nn(-c4ccc(Cl)cc4)c(C)cc3=O)o2)cc1 | 0.8 |
| Cc1cc(=O)c(-c2nnc(Nc3ccccc3F)o2)nn1-c1ccc(Cl)cc1 | 0.7 |
| Cc1cc(=O)c(-c2nnc(Nc3ccccc3F)s2)nn1-c1ccccc1Cl | 0.1 |
| Cc1cc(=O)c(-c2nnc(Nc3ccccc3F)o2)nn1-c1ccccc1Cl | 0.8 |
| Cc1cc(=O)c(-c2nnc(Nc3cccc(C(F)(F)F)c3)s2)nn1-c1ccccc1Cl | 0.7 |
| Cc1cc(=O)c(-c2nnc(Nc3ccccc3F)s2)nn1-c1ccc(Cl)cc1Cl | 0.8 |
| Cc1ccc(-n2nc(-c3nnc(Nc4ccccc4F)s3)c(=O)cc2C)c(C)c1 | 0.9 |
| Cc1cc(=O)c(-c2nnc(Nc3cccc(C(F)(F)F)c3)o2)nn1-c1ccccc1Cl | 0.9 |
| Cc1cc(=O)c(-c2nnc(Nc3cccc(C(F)(F)F)c3)s2)nn1-c1ccccc1 | 0.6 |
| Cc1cc(=O)c(-c2nnc(Nc3ccccc3F)o2)nn1-c1c(Cl)cccc1Cl | 0.8 |
| Cc1cc(=O)c(-c2nnc(Nc3cccc(C(F)(F)F)c3)s2)nn1-c1ccc(Cl)cc1 | 0.6 |
| Cc1cc(=O)c(-c2nnc(Nc3ccccc3F)s2)nn1-c1cc(Cl)c(Cl)cc1Cl | 0.6 |
| Cc1cc(=O)c(-c2nnc(Nc3ccccc3)s2)nn1-c1ccc(Cl)cc1Cl | 0.2 |
